Bioassay records as filed in PubChem BioAssay.
CHOP inh = inhibitors of CHOP promoter induction, primary screen, cell-based, unfolded protein response, luciferase reporter. hit rate 3.8% among 220,000. inhibition, % at 10 µM. CHO-K1 CHOP-promoter luciferase, tunicamycin-induced, 15-18 h. AID 2732, 2010;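 active = compounds that reduced the stress-induced luciferase reporter signal by more than about 70% of percent inhibition, limit read from the data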
Jurkat NFkB inh = inhibitors of induced NF-kB luciferase reporter, primary screen, TCR NF-kB activation inhibitor project, cell-based, luminescence, uHTS; Jurkat, PMA/ionomycin-induced NF-kB luciferase reporter; inhibition, % at 4 µM; hit rate 0.53% among 330,000; in the data active = inhibition above about 50%
Gli-Sufu antag = Gli-Sufu pathway antagonists, primary screen, luciferase luminescence, Sufu-KO-LIGHT cells, uHTS; Sufu-KO-LIGHT fibroblasts, Gli luciferase reporter luminescence; inhibition, % at 5 µM; hit rate 0.74% among 340,000; AID 588413, 2011;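 active = inhibition above about 55%, limit read from the data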
XBP1 UPR activ = activators of adaptive XBP1 UPR arm, primary screen, cell-based, CHO-XBP1 luciferase reporter, luminescence, uHTS. IRE1-XBP1 UPR activation; percent of tunicamycin response, DMSO as zero. activation, % at 20 µM. AID 463104, 2010. hit rate 0.33% among 330,000;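 active = versus positive control, 20 µM dose yields 30% or more activation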
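incubation = overnight seeding at 37 °C, 6 h compound treatment at 37 °C | assay system = CHO-XBP1 cells stably carrying IRE1-XBP1-driven luciferase reporter | input = 1000 cells per well | detection = luciferase luminescence | dosing = single point, 20 µM final compound, 1% DMSO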
CHOP UPR activ = activators of apoptotic CHOP UPR arm, primary screen, cell-based, CHO-CHOP luciferase reporter, luminescence, uHTS. UPR activation; percent of tunicamycin response over DMSO baseline. activation, % at 10 µM. hit rate 0.34% among 330,000. AID 449763, 2010;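 active = at 10 µM dose, activation of 40% or more, normalized to positive control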
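measured by = luciferase luminescence | assay system = CHO-CHOP cells, stable luciferase reporter of PERK-eIF2a-CHOP signalling | amount = 500 reporter cells seeded per well | timing = 6 h compound exposure at 37 °C after overnight seeding | controls = positive tunicamycin 10 µg/mL, negative DMSO alone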
697 NFkB inh = inhibitors of PMA/ionomycin-induced NF-kB reporter, 697 cells, primary screen, B-cell NF-kB inhibitor project, cell-based, luminescence, uHTS; 697 B-cell NF-kB luciferase reporter, 16 h; inhibition, % at 4 µM; hit rate 0.33% among 330,000; in the data active = inhibition above about 35%
Large screens that a line does not name were inactive. Sampled rows, rich in hits. Any-hit rate of the full collection: about 3.9%.

Cc1sc(NC(=O)Cn2[nH]c(=O)c3ccccc3c2=O)nc1-c1ccccc1	CHOP inh 88
CC1=C(C(=O)OC2CCCCC2)C(c2cccs2)n2c(nc3ccccc32)N1 (centres undefined)	CHOP inh 84.4
COc1ccc2c(c1OC)C(=O)OC2Nc1nc(-c2cc3cc(Br)ccc3oc2=O)cs1 (centres undefined)	CHOP inh 71
O=C1OCC2=C1C(c1ccc(F)cc1)c1cc3c(cc1N2)OCCO3 (centres undefined)	Gli-Sufu antag 57 (no result: Jurkat NFkB inh, XBP1 UPR activ, CHOP UPR activ, 697 NFkB inh)
Cc1ccc2nc(NC(=O)CCNS(=O)(=O)c3ccc(Br)s3)sc2c1	CHOP inh 71
CN(Cc1ccccc1)Cc1nc2c(c(=O)n(C)c(=O)n2C)n1CCCc1ccccc1	CHOP inh 77
CCOc1ccc2nc(NCCNC(=O)C3CC3)c(C)cc2c1	none (no result: CHOP inh)
Nc1nonc1-n1nnc(C(=O)N/N=C/c2ccccc2F)c1CN1CCc2ccccc21	none (no result: CHOP inh)
COc1cc(NS(=O)(=O)c2ccc(N/C=C(\C#N)c3nc4cc(Cl)ccc4o3)cc2)nc(OC)n1	CHOP inh 92
CCCCn1c(=O)c2ccccc2c2ccccc2c1=O	CHOP inh 76
O=C1CC(c2ccccc2)Cc2nc(N3CCc4ccccc43)ncc21 (centres undefined)	none (no result: CHOP inh)
CCc1cccc2c(C(=O)COC(=O)c3ccc(O)cc3)c[nH]c12	CHOP inh 87
CCCOc1ccc(S(=O)(=O)NCc2ccc(OC)cc2)cc1	CHOP inh 80.3
O=C1NN(c2ccc(F)cc2)C(=O)/C1=C\c1cnn(-c2ccccc2)c1	CHOP inh 70 (no result: Gli-Sufu antag)
CN(C)c1ccc(S(=O)(=O)N2CCCCC2)cc1NC(=O)CCNC(=O)c1ccc(Cl)cc1	none (no result: CHOP inh)
Cc1onc(-c2c(F)cccc2Cl)c1C(=O)Nc1nc2c(s1)CCCC2	CHOP inh 83.6
O=[N+]([O-])/C=C/c1cn(Cc2ccccc2)c2ccccc12	none
CCN(C(=O)CSc1nnc(-c2ccc(F)cc2)n1C)C1CCS(=O)(=O)C1 (centres undefined)	none (no result: CHOP inh)
Cc1ccc(-n2nc(C)c3c2OC(N)=C(C#N)C3c2ccc(F)cc2)cc1 (centres undefined)	CHOP inh 83
CC(=O)N(C)c1ccc(C=C2C=Cc3ccccc32)cc1	none (no result: CHOP inh, Jurkat NFkB inh, XBP1 UPR activ, CHOP UPR activ, 697 NFkB inh)
CCc1nnc(SCC(=O)Nc2nc(C)c(C(=O)N(C)C)s2)n1CC	none (no result: CHOP inh)
Cc1cc(N2CCN(c3ccccc3)CC2)nc(NCc2ccccc2)n1	CHOP inh 87.8
N=C(N)N=Nc1c(O)[nH]c2ccc(Br)cc12	none
C/C(Cl)=C\Cn1c(NCCc2ccccc2)nc2c1c(=O)n(C)c(=O)n2C	Gli-Sufu antag 82
Cc1ccc(/C=N/Nc2ccc(Cl)nn2)cc1	CHOP inh 78
O=C(Nc1ccc(N2CCN(C(=O)c3ccc(Cl)cc3)CC2)cc1)c1cc2ccccc2o1	none
COc1ccc(N2C(=O)CC(Sc3nc4ccccc4s3)C2=O)cc1 (centres undefined)	none
CCC1C/C(=C/c2ccco2)C(=O)/C(=C/c2ccco2)C1 (centres undefined)	CHOP inh 86 (no result: Jurkat NFkB inh, Gli-Sufu antag, XBP1 UPR activ, CHOP UPR activ, 697 NFkB inh)
CCc1ccc(NC(=O)c2ccc(F)c(S(=O)(=O)NCC3COc4ccccc4O3)c2)cc1 (centres undefined)	CHOP inh 78
CC(C)CSc1nc(N2CCOCC2)c2c(c1C#N)CC(C)(C)SC2	none
COc1ccc(/C=C/c2nc(N)nc(-c3ccccc3O)n2)cc1	CHOP inh 78
COc1ccc(NC(=O)CS(=O)(=O)c2cn(CC(=O)N3CCCC3)c3ccccc23)c(OC)c1	none (no result: CHOP inh)
CC(=C/c1ccccc1)/C=N/NC(=O)c1ccccn1	none
Cc1cccc(Nc2ncnc(N)c2[N+](=O)[O-])n1	none
COc1ccc(CN(C)C(=O)CNC(=O)CNC(=O)c2ccc(Cl)cc2Cl)cc1F	none (no result: CHOP inh)
Oc1ccc(-c2nccc(-c3ccc(Cl)cc3Cl)n2)cc1	CHOP inh 79.9
FC(F)(F)c1cccc(-c2nc3nc(Cl)c(Cl)nc3[nH]2)c1	CHOP inh 74
O=C(COC(=O)c1ccc([N+](=O)[O-])o1)Nc1cccc(S(=O)(=O)N2CCCCC2)c1	none
CC(C)(C)NC(=O)NC(=O)CSc1cccc(C(F)(F)F)c1	CHOP inh 90
O=[N+]([O-])c1ccc(S(=O)(=O)NCCN2CCOCC2)cc1	none
Cc1cc(NS(=O)(=O)c2ccc(NC(=O)c3cc4cc(Br)ccc4oc3=O)cc2)no1	CHOP inh 91.4
CCCNC1=C(N(C(C)=O)c2cccc(F)c2)C(=O)c2ccccc2C1=O	Gli-Sufu antag 85 (no result: Jurkat NFkB inh, XBP1 UPR activ, CHOP UPR activ, 697 NFkB inh)
COc1ccc(S(=O)(=O)N2CCCCC2)cc1NC(=O)CN(Cc1ccco1)Cc1ccco1	none (no result: CHOP inh)
CN(CC(=O)Nc1cccc(F)c1)C(=O)C1CCN(S(=O)(=O)c2ccc3c(c2)OCCO3)CC1	none (no result: CHOP inh)
COc1ccc(NC(=O)NNC(=O)C(C)Oc2ccc3ccccc3c2)cc1OC (centres undefined)	none (no result: CHOP inh)
O=C(Nc1ccc(F)cc1)N(CCCN1CCOCC1)Cc1cc2cc3c(cc2[nH]c1=O)OCCO3	none
CCCC(=O)Nc1ccc(C(=O)Nc2cc(C(F)(F)F)ccc2Cl)cc1	CHOP inh 73
CC(C)Oc1ccc(C(=O)Nc2ccc(N3CCCCC3)cc2)cc1	CHOP inh 71
COC(=O)c1cc(CNC(=O)Cc2ccsc2)ccc1OC	none (no result: CHOP inh)
COc1ccc(-c2noc(CCC(=O)Nc3cccnc3)n2)cc1	none (no result: CHOP inh)
O=c1[nH]nc(Cc2ccc(-c3cccc(Cl)c3)o2)c2ccccc12	CHOP inh 72
COc1cc(NC(=O)C2CCCCC2)c(OC)cc1NC(=O)c1ccco1	none
O=C1C2C(c3ccccc3)=NN(c3ccccc3)C2C(=O)N1c1ccccc1 (centres undefined)	CHOP inh 73
CC(=O)c1c(C)[nH]c(C(=O)COc2cc(C)ccc2C(C)C)c1C	CHOP inh 83
CSCCC(NS(=O)(=O)c1ccc(Cl)cc1)C(=O)OCC(=O)NC12CC3CC(CC(C3)C1)C2 (centres undefined)	CHOP inh 74
COc1cc(/C=C\C(=O)O)cc(S(=O)(=O)N2CCCCCC2)c1OC	none (no result: CHOP inh)
CC(=O)Nc1ccc(-c2cn3cc(C)ccc3n2)cc1	none
Cc1ccc2nc(SCC(=O)N3c4ccccc4CC3C)c(C)cc2c1 (centres undefined)	CHOP inh 78
CN(C)c1ccc(NC(=O)Nc2cccc3ccccc23)cc1	CHOP inh 86
